This is an account of results in ChEMBL document CHEMBL3526048, “In vitro metabolism of rivoglitazone, a novel peroxisome proliferator-activated receptor γ agonist, in rat, monkey, and human liver microsomes and freshly isolated hepatocytes” (Drug Metab Dispos, 2011).

The target of series [1] is T1, Cytochrome P450 3A5 (Homo sapiens, UniProt P20815). Briefly: Activity of human CYP3A5 expressed in microsomes isolated from baculovirus infected insect cell assessed as enzyme-mediated 2-((4-((2,4-dioxothiazolidin-5-yl)methyl)phenoxy)methyl)-1-methyl-1H-benzo[d]imidazol-6-yl hydrogen sulfate formation at 20 uM after 2 hrs by radio-HPLC/LC-MS/MS analysis. In kind it is ADME. A digest of the protocol: (§1)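 Baculovirus-insect-cell microsomes expressing the human CYP (1 mg/ml protein) were incubated with [14C]rivoglitazone (20 μM) in 50 mM potassium phosphate (pH 7.4) or 100 mM Tris-HCl (pH 7.5) with an NADPH-generating system (2 mM NADP+, 20 mM glucose 6-phosphate, 2 units/ml G6PDH, 10 mM MgCl2) for 2 h at 37°C. Insect-cell control supersomes served as the control. Reactions were stopped with acetonitrile, and the concentrated supernatants were analysed by radio-HPLC, LC-MS and LC-MS/MS.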

A short description of series [2]: Drug metabolism in cynomolgus monkey liver microsomes assessed as formation of (2S,3S,4S,5R,6R)-6-((1-carboxy-2-(4-((6-methoxy-1-methyl-1H-benzo[d]imidazol-2-yl)methoxy)phenyl)ethylthio)carbonylamino)-3,4,5-trihydroxytetrahydro-2H-pyran-2-carboxylic acid at 20 uM after 4 hrs by radio-HPLC/LC-MS/MS analysis in presence of UDPGA and UDPGA/SAM. Format: ADME, Macaca fascicularis. (In general: Liver microsomes are vesicles of endoplasmic reticulum, rich in cytochrome P450 enzymes.)

Series [3] in a line: Drug metabolism in rat hepatocytes assessed as formation of 2-amino-3-((1-carboxy-2-(4-((6-methoxy-1-methyl-1H-benzo[d]imidazol-2-yl)methoxy)phenyl)ethyl)disulfanyl)propanoic acid at 30 uM after 3 hrs by radio-HPLC/LC-MS/MS analysis. Format: ADME, cell-based, Hepatocyte.
Series [4] deals with T2, Cytochrome P450 2C9 (Homo sapiens, UniProt P11712). In words: Activity of human CYP2C9 expressed in microsomes isolated from baculovirus infected insect cell assessed as enzyme-mediated (2S,3S,4S,5R,6R)-3,4,5-trihydroxy-6-(5-(4-((6-methoxy-1-methyl-1H-benzo[d]imidazol-2-yl)methoxy)benzyl)-2,4-dioxothiazolidin-3-yl)tetrahydro-2H-pyran-2-carboxylic acid formation at 20 uM after 2 hrs by radio-HPLC/LC-MS/MS analysis in presence of UDPGA and UDPGA/SAM. Format: ADME.

The nature of series [5]: Drug metabolism in human hepatocytes assessed as formation of (2S,3S,4S,5R,6R)-6-((1-carboxy-2-(4-((6-methoxy-1-methyl-1H-benzo[d]imidazol-2-yl)methoxy)phenyl)ethylthio)carbonylamino)-3,4,5-trihydroxytetrahydro-2H-pyran-2-carboxylic acid at 30 uM after 3 hrs by radio-HPLC/LC-MS/MS analysis in presence of UDPGA and UDPGA/SAM. In kind it is ADME, cell-based, Hepatocyte.
Series [6] deals with T2, Cytochrome P450 2C9. In words: Activity of human CYP2C9 expressed in microsomes isolated from baculovirus infected insect cell assessed as enzyme-mediated 2-((4-((2,4-dioxothiazolidin-5-yl)methyl)phenoxy)methyl)-1-methyl-1H-benzo[d]imidazol-6-yl hydrogen sulfate formation at 20 uM after 2 hrs by radio-HPLC/LC-MS/MS analysis. Format: ADME. Put shortly:
as §1

The target in series [7] is T1, Cytochrome P450 3A5. In words: Activity of human CYP3A5 expressed in microsomes isolated from baculovirus infected insect cell assessed as enzyme-mediated 2-mercapto-3-(4-((6-methoxy-1-methyl-1H-benzo[d]imidazol-2-yl)methoxy)phenyl)propanoic acid formation at 20 uM after 2 hrs by radio-HPLC/LC-MS/MS analysis in presence of NADPH-generating system. Format: ADME. Put shortly:
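cDNA-expressed human CYP3A5 in baculovirus-insect-cell microsomes (1 mg/ml protein) was incubated with [¹⁴C]rivoglitazone (20 μM) in 50 mM potassium phosphate (pH 7.4) or 100 mM Tris-HCl (pH 7.5). NADPH-generating system: 2 mM NADP⁺, 20 mM glucose 6-phosphate, 2 units/ml G6PDH, 10 mM MgCl₂. Incubation ran 2 h at 37°C with shaking; insect-cell control supersomes served as control. Acetonitrile stop, supernatant concentrated, then radio-HPLC, LC-MS and LC-MS/MS.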

Series [8] addresses T3, UDP-glucuronosyltransferase 2B7 (Homo sapiens, UniProt P16662).
T3 sequence (P16662 whole entry): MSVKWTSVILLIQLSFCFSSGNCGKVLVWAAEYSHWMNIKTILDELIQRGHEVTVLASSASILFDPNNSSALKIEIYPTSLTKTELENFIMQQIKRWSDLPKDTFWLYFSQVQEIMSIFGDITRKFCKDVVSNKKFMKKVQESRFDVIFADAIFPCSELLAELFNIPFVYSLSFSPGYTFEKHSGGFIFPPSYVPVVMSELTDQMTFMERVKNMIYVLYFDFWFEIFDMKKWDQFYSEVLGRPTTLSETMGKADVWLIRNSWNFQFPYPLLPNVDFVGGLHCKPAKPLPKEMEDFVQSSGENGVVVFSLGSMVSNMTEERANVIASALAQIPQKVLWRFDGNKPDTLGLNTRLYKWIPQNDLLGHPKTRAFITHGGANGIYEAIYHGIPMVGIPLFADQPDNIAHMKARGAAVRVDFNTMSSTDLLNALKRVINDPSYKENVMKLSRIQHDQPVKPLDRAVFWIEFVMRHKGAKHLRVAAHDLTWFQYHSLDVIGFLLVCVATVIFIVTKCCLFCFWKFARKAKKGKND
In words: Activity of human UGT2B7 expressed in microsomes isolated from baculovirus infected insect cell assessed as enzyme-mediated (2S,3S,4S,5R,6R)-6-((1-carboxy-2-(4-((6-methoxy-1-methyl-1H-benzo[d]imidazol-2-yl)methoxy)phenyl)ethylthio)carbonylamino)-3,4,5-trihydroxytetrahydro-2H-pyran-2-carboxylic acid formation at 20 uM after 4 hrs by radio-HPLC/LC-MS/MS analysis in presence of NADPH-generating system/SAM. In kind it is ADME.

The subject of series [9] is Hepatocyte. Briefly: Drug level in rat hepatocytes treated with [14C]-rivoglitazone at 30 uM after 3 hrs by radio-HPLC/LC-MS/MS analysis in presence of UDPGA, UDPGA/SAM and NADPH-generating system. Format: ADME, cell-based.

Structures are written as SMILES.

T2 sequence (P11712 whole entry): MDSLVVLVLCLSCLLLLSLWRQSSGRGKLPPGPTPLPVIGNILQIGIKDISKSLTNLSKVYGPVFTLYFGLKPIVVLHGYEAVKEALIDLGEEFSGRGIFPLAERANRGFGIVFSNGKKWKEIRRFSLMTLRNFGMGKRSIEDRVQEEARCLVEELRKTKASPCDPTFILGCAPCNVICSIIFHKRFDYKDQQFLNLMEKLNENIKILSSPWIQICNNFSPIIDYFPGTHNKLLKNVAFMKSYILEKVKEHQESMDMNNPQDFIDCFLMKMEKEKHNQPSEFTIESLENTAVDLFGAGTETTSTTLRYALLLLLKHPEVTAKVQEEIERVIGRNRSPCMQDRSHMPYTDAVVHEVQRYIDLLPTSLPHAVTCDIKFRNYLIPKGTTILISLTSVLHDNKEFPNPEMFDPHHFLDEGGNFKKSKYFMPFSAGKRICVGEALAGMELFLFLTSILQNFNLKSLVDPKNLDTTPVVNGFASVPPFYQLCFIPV
T1 sequence (P20815 whole entry): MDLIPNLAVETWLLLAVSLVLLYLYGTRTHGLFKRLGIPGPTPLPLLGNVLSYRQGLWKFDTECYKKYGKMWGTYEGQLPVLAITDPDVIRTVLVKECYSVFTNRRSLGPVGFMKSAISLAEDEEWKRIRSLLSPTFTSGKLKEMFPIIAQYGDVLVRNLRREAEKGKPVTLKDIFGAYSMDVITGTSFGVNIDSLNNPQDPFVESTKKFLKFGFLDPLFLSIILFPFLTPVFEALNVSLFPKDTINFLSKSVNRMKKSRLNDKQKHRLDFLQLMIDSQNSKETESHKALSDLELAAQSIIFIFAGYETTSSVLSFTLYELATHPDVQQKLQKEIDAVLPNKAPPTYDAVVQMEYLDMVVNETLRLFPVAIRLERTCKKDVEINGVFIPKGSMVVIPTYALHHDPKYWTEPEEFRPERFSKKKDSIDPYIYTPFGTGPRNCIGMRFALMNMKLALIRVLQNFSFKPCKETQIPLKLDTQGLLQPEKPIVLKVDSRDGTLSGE

Regarding `COc1ccc2nc(COc3ccc(C[14CH]4SC(=O)NC4=O)cc3)n(C)c2c1.Cl` (racemic), the Drug metabolism result in series [1] was “metabolite_not_detected”; in [2], “metabolite_detected”; in series [3], “metabolite_not_detected”; in [4] it was “metabolite_not_detected”; in series [5] it was “metabolite_detected”; in [6], “metabolite_not_detected”. Besides, the Drug metabolism entry in series [7] and in [8] was “metabolite_detected” throughout.
As to `COc1ccc2nc(COc3ccc(CC(S)C(=O)O)cc3)n(C)c2c1` (centres undefined), in series [9], the Drug metabolism entry was “metabolite_not_detected”.
